Test results from paper PMC4831585 (Journal of the American Chemical Society, 2015).
Ends that are not written are not given here.

Key:
[1] = target: T1, wt-MoaA (Staphylococcus aureus, UniProt P69848); test: Abortive SAM cleavage; type: biochemical; conditions: 5′-dA vs cPMP amounts, triplicate, SD
[2] = system: MoaA GG-motif mutants; test: MoaA/MoaC coupled assay / peptide rescue, MoaA GG-motif mutants; type: biochemical, Staphylococcus aureus; conditions: for increase of Km over wt-MoaA: GG-motif mutants with 500 μM 11-mer peptide vs wt-MoaA
[3] = target: T2, G340A-MoaA (Staphylococcus aureus, UniProt P69848, G340A); test: MoaA/MoaC coupled assay; type: biochemical; conditions: for activity restoration lower than the 11-mer peptide: G340A-MoaA, peptide 200 μM (Figure 4A)
[4] = target: T2, G340A-MoaA; test: Abortive SAM cleavage; type: biochemical; conditions: G340A-MoaA with 11-mer wt peptide, 5′-dA vs cPMP amounts; triplicate, SD
[5] = target: T1, wt-MoaA; test: Anaerobic ITC, wt-MoaA; type: binding
Summary of the method: (§1)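 His6-tagged S. aureus MoaA (wild type or GG-motif point mutants) was expressed in E. coli, purified and reconstituted anaerobically. […] Run as 29 injections at 24 °C, 307 rpm, with degassed buffer-only control titration.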

[6] = target: T3, MoaA G340A (Staphylococcus aureus, UniProt P69848, G340A); test: Anaerobic ITC, G340A-MoaA; type: binding
T3 sequence (P69848 1-340 G340A): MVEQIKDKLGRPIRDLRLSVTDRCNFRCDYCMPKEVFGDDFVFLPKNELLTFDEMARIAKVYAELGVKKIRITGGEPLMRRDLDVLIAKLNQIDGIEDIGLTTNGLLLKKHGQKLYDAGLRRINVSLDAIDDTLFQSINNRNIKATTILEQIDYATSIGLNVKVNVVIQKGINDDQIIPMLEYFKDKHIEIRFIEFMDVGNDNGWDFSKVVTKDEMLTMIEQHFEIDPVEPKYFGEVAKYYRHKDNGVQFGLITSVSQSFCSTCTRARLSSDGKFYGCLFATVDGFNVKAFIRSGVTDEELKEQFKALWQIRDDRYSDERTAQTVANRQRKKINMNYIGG
Summary of the method: as §1

[7] = target: MoaA G339A (Staphylococcus aureus, UniProt P69848, G339A); test: Anaerobic ITC, G339A-MoaA; type: binding
Summary of the method: as §1

[8] = target: T1, wt-MoaA; conditions: [3′-D]GTP vs GTP as substrate; wt-MoaA reaction; cited from earlier work
[9] = target: R330A/K331A/K332A-MoaA (Staphylococcus aureus, UniProt P69848, K331A/K332A/R330A); test: MoaA/MoaC coupled assay / peptide rescue, R330A/K331A/K332A-MoaA; type: biochemical; conditions: for activity restoration by peptide: peptide 200 μM (Figure 4A)
[10] = target: D198A-MoaA (Staphylococcus aureus, UniProt P69848, D198A); type: biochemical; conditions: without peptide; coupled assay
[11] = with 500 μM 11-mer wt peptide, coupled assay with MoaC, pH 7.6, 25 °C

In the case of `Nc1nc2c(ncn2[C@@H]2O[C@H](COP(=O)(O)OP(=O)(O)OP(=O)(O)O)[C@@H](O)[C@H]2O)c(=O)[nH]1` [GTP, Guanosine 5′-triphosphate], the “uncoupling (abortive SAM cleavage relative to cPMP formation)” value [1] is reported as 4.1 ± 2.7%, the “increase of Km over wt-MoaA” value [2] is reported as 2–17 fold and the Km [3, 11] is reported as 7.7 ± 3.8 µM. The kcat [3, 11] was 0.000783 ± 5e-05 s⁻¹, the “uncoupling (abortive SAM cleavage relative to cPMP formation)” value [4] was 8.2 ± 4.8% and the Kd [5] was 5 ± 3 µM. For the same molecule, the Kd [6] was 5.2 ± 2.3 µM and the Kd [7] was 0.46 ± 0.01 µM.

In the case of `C[S+](CC[C@H](N)C(=O)[O-])C[C@H]1O[C@@H](n2cnc3c(N)ncnc32)[C@H](O)[C@@H]1O` (stereo partly drawn) [SAM, S-adenosyl-L-methionine], the “increase of Km over wt-MoaA” value [2] is reported as 7–18 fold, the Km [3, 11] is reported as 37 ± 14 µM and the Kd [5] is reported as 1.7 ± 0.6 µM. For the same molecule, the Kd [6] was over 90 µM and the Kd [7] was over 90 µM.

For `[2H][C@@]1(O)[C@@H](COP(=O)(O)OP(=O)(O)OP(=O)(O)O)O[C@@H](n2cnc3c(=O)[nH]c(N)nc32)[C@@H]1O` [[3′-D]GTP], the “uncoupling (abortive SAM cleavage relative to cPMP formation)” value [1] is given as 5.5 ± 3.0%, the KIE [8] is given as 1.28 ± 0.05 and the “uncoupling (abortive SAM cleavage relative to cPMP formation)” value [4] is given as 25 ± 6.7%.

In the case of INMNYIGG [8-mer], the “activity restoration lower than the 11-mer peptide” value ([3]; coupled assay) is reported as 10 fold and the “activity restoration by peptide” value [9] is reported as “No significant activity restoration”.

With NYIGG [5-mer] the “activity restoration lower than the 11-mer peptide” value ([3]; coupled assay) was 100 fold and the “activity restoration by peptide” value [9] was “No significant activity restoration”.

For RKKINMNYIGA, the “restoration of MoaA activity by GG-motif mutated peptide” value ([2]; even at 1.0 mM peptide concentration, coupled assay (Figure 3A)) was “did not restore the MoaA activity”.

With RKKINMNYIGG [11-mer wt peptide] the Kd ([3]; KD (peptide titration, figure legend), Figure 3C, nonlinear fit to the Hill equation, coupled assay) was 151 µM and the Kd ([9]; Kd (peptide titration, figure legend), Figure 4B, nonlinear fit to Hill equation) was 172 µM.

B1: D198A-MoaA: S. aureus MoaA variant with D198A mutation in Loop 14 (protein)
chain: MVEQIKDKLGRPIRDLRLSVTDRCNFRCDYCMPKEVFGDDFVFLPKNELLTFDEMARIAKVYAELGVKKIRITGGEPLMRRDLDVLIAKLNQIDGIEDIGLTTNGLLLKKHGQKLYDAGLRRINVSLDAIDDTLFQSINNRNIKATTILEQIDYATSIGLNVKVNVVIQKGINDDQIIPMLEYFKDKHIEIRFIEFMAVGNDNGWDFSKVVTKDEMLTMIEQHFEIDPVEPKYFGEVAKYYRHKDNGVQFGLITSVSQSFCSTCTRARLSSDGKFYGCLFATVDGFNVKAFIRSGVTDEELKEQFKALWQIRDDRYSDERTAQTVANRQRKKINMNYIGG
In the case of B1, the “activity of mutant relative to wt-MoaA” value [10] is reported as 8 % the activity of wt-MoaA.

B2: R330A/K331A/K332A-MoaA (protein)
chain: MVEQIKDKLGRPIRDLRLSVTDRCNFRCDYCMPKEVFGDDFVFLPKNELLTFDEMARIAKVYAELGVKKIRITGGEPLMRRDLDVLIAKLNQIDGIEDIGLTTNGLLLKKHGQKLYDAGLRRINVSLDAIDDTLFQSINNRNIKATTILEQIDYATSIGLNVKVNVVIQKGINDDQIIPMLEYFKDKHIEIRFIEFMDVGNDNGWDFSKVVTKDEMLTMIEQHFEIDPVEPKYFGEVAKYYRHKDNGVQFGLITSVSQSFCSTCTRARLSSDGKFYGCLFATVDGFNVKAFIRSGVTDEELKEQFKALWQIRDDRYSDERTAQTVANRQAAAINMNYIGG
With B2 the “activity of mutant relative to wt-MoaA” value ([9]; without peptide) was 8 % the activity of wt-MoaA.
